Conditions in all cases: stereoisomer not certain
Experiment [1] relates to T1, A0A140T8K0.
T1 sequence (whole entry): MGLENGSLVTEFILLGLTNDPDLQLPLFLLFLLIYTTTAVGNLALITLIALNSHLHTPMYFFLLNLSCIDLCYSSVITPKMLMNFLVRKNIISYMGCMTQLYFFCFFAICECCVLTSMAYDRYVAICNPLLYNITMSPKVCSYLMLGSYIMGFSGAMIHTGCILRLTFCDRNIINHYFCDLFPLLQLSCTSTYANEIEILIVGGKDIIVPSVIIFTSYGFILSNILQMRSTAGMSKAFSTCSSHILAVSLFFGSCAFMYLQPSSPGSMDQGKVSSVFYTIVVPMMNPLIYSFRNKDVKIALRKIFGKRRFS
The essentials:
(§1)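 Each entry records the cell line, G-protein, co-transfected protein and tags used. Methods varied with the source, often transient luciferase assays in mammalian cell lines. A receptor–molecule pair is called responsive (active) if the original authors judged its signal statistically different from baseline and non-responsive (inactive) otherwise.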

Experiment [2] deals with A0A2J8KNW9. In a few lines:
as §1

In experiment [3] the test system is A0A2R8ZMP6. In a few lines: as §1

Experimental findings from the M2OR odorant receptor database are described below.

The structures appear in SMILES notation.

With `CC1CC=CCCCCCCCCCC(=O)C1` (centres undefined), the “odorant receptor agonist call” value in experiment [1] was “inactive”.

In the case of `CCCC=O`, in experiment [1], the “odorant receptor agonist call” value was “inactive”.

Consider `CCCCCCCCCC=CC=O`, for which, in experiment [1], the “odorant receptor agonist call” value was “inactive”.

Regarding `CC1(C)CC(=O)CC(=O)C1`, the “odorant receptor agonist call” value in experiment [1] is “inactive”.

Consider `O=C(O)C1CCC1`, for which the “odorant receptor agonist call” value in experiment [1] was “inactive”.

For the molecule `CCC=CCCC=CC=O`, the “odorant receptor agonist call” value in experiment [1] was “inactive”.

Turning to `CCCCCCCCCCCO`, in experiment [1], the “odorant receptor agonist call” value was “inactive”.

Regarding `CC(C)CCN`, the “odorant receptor agonist call” value in experiment [1] is “inactive”.

Take `CCCCCCC(C=O)=Cc1ccccc1`: the “odorant receptor agonist call” value in experiment [1] is “inactive”.

For `COc1ccccc1`, the “odorant receptor agonist call” value in experiment [1] was “inactive”.

As for `OCCCCCCCCCO`, the “odorant receptor agonist call” value in experiment [1] was “inactive”.

Regarding `CC(=O)C=CC1=C(C)CCCC1(C)C`, the “odorant receptor agonist call” value in experiment [1] was “inactive”.

Take `CC1CCC(C(C)C)C(=O)C1` (centres undefined): the “odorant receptor agonist call” value in experiment [1] is “inactive”.

With `CCCCCCC(C)O` (centres undefined), the “odorant receptor agonist call” value in experiment [1] is “inactive”.

Turning to `CCOC(=O)CC(C)C`, the “odorant receptor agonist call” value in experiment [1] was “inactive”.

Turning to `CCc1ccc(O)cc1`, in experiment [1], the “odorant receptor agonist call” value is “inactive”.

For `CCCCC=O`, the “odorant receptor agonist call” value in experiment [1] was “inactive”.

As for `CCC(C)O` (centres undefined), in experiment [1], the “odorant receptor agonist call” value is “inactive”.

On to `CSSCc1ccco1`, for which the “odorant receptor agonist call” value in experiment [1] is “inactive”.

As to `C1CCOCC1`, the “odorant receptor agonist call” value in experiment [1] was “inactive”.

In the case of `CC=CC(=O)C1=C(C)CCCC1(C)C`, in experiment [1], the “odorant receptor agonist call” value was “inactive”.

Regarding `CC(=O)C1(C)CC2=C(CCCC2(C)C)CC1C` (centres undefined), the “odorant receptor agonist call” value in experiment [1] is “inactive”.

Regarding `CCN(CC)CC`, in experiment [1], the “odorant receptor agonist call” value was “inactive”.

As to `C=CC(C)=CCC=C(C)CCC=C(C)C`, the “odorant receptor agonist call” value in experiment [1] was “inactive”.

On to `CC(=O)OCCc1ccccc1`, for which the “odorant receptor agonist call” value in experiment [1] was “inactive”.

Regarding `CC(C)=CCCC(C)=CCOC(=O)C(C)C`, the “odorant receptor agonist call” value in experiment [1] was “inactive”.

Consider `C1CCOC1`, for which the “odorant receptor agonist call” value in experiment [1] is “inactive”.

For the molecule `Cc1c(C)c(C)c(C=O)c(C)c1C`, the “odorant receptor agonist call” value in experiment [1] was “inactive”.

In the case of `Cc1ccc(OC(=O)C(C)C)cc1`, in experiment [1], the “odorant receptor agonist call” value was “inactive”.

Regarding `Cc1occc1SSc1ccoc1C`, the “odorant receptor agonist call” value in experiment [1] was “inactive”.

Take `CCCCCOC(=O)CC`: the “odorant receptor agonist call” value in experiment [1] was “inactive”.

`CCCCCCCCCCOC(C)=O`: in experiment [1], the “odorant receptor agonist call” value is “inactive”.

`CCSCC`: the “odorant receptor agonist call” value in experiment [1] is “inactive”.

`CCCCCCC=CC=O`: in experiment [1], the “odorant receptor agonist call” value was “inactive”.

Regarding `CCOC(=O)C(C)CC` (centres undefined), the “odorant receptor agonist call” value in experiment [1] is “inactive”.

On to `Cc1ccc(C(C)C)c(O)c1`, for which the “odorant receptor agonist call” value in experiment [1] is “inactive”.

With `O=C([O-])CCCCCCCC(=O)[O-].[H+].[H+]`, the “odorant receptor agonist call” value in experiment [1] was “inactive”.

On to `CCC(S)C(C)CO` (centres undefined), for which the “odorant receptor agonist call” value in experiment [2] and in experiment [3] was “inactive” in each case.
